From ChEMBL document CHEMBL3813601, “Structure-Based Inhibitor Design for Evaluation of a CYP3A4 Pharmacophore Model” (J Med Chem, 2016)

How the values were obtained:
Assay type in all cases: ADME
Cytochrome P450 3A4 [1] = target: T1, Cytochrome P450 3A4 (Homo sapiens, UniProt P08684); experiment: Binding affinity to C-terminal four-histidine tagged human CYP3A4delta3 to 24 residues expressed in Escherichia coli assessed as change in melting temperature at 10 uM by spectrophotometric method
Cytochrome P450 3A4 [2] = target: T1, Cytochrome P450 3A4; experiment: Binding affinity to C-terminal four-histidine tagged human CYP3A4delta3 to 24 residues expressed in Escherichia coli assessed as rate constant for first phase
How it was run: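 Stopped-flow mixing of 2 μM CYP3A4 with varied ligand concentrations, room temperature, 50 mM phosphate pH 7.4. Absorbance followed at 409–411 or 427–428 nm depending on ligand. Fast-phase rate constant taken at saturating ligand concentration.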

Cytochrome P450 3A4 [3] = target: T1, Cytochrome P450 3A4; experiment: Inhibition of C-terminal four-histidine tagged human CYP3A4delta3 to 24 residues expressed in Escherichia coli assessed as 7-benzyloxy-4-(trifluoromethyl)coumarin O-debenzylation pretreated 2 mins followed by NADPH addition by fluorometric method in presence of rat cytochrome P450 reductase
How it was run: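 Reconstituted system at room temperature in 100 mM phosphate pH 7.4 with catalase and superoxide dismutase (2 units/mL each). 1 μM CYP3A4 and 1 μM rat CPR preincubated 1 h at room temperature, then diluted 20-fold in assay buffer just before measurement. BFC (50 μM) and varying compound concentrations added 2 min before starting with 100 μM NADPH. O-debenzylation read fluorometrically; IC50 = half-maximal inactivation.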

Cytochrome P450 3A4 [4] = target: T1, Cytochrome P450 3A4; experiment: Binding affinity to C-terminal four-histidine tagged human CYP3A4delta3 to 24 residues expressed in Escherichia coli assessed as spectral dissociation constant by spectrophotometric method
How it was run: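 Equilibrium titration of CYP3A4 in 50 mM phosphate pH 7.4 with 20% glycerol and 1 mM DTT. Ligand added in small aliquots from DMSO stock, final DMSO <2%. Absorbance spectra recorded. Ks obtained from one- or two-site saturation fit of absorbance change versus ligand concentration.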

T1 sequence (P08684 whole entry, the tested form may be a part): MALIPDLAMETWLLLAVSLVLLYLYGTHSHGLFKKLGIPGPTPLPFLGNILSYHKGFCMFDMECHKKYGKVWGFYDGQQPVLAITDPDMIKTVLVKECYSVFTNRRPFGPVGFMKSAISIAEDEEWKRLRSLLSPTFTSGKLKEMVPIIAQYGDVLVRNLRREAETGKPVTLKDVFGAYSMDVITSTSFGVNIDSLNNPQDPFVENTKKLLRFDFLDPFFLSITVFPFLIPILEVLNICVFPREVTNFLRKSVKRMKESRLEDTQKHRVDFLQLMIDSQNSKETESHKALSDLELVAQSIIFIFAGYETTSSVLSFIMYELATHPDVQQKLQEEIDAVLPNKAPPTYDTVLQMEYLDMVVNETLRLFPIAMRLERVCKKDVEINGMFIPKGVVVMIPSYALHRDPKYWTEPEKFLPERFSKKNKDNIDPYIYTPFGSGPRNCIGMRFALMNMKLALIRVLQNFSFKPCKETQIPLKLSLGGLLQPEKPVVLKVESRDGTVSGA

Compound	deltaTm (Cytochrome P450 3A4 [1])	K (Cytochrome P450 3A4 [2])	IC50 (Cytochrome P450 3A4 [3])	Kd (Cytochrome P450 3A4 [4])
NCCc1cccnc1	-0.1 °C	0.6 s⁻¹	5000 µM	2500 µM
CC(C)(C)OC(=O)NCCCCCC(=O)NCc1cccnc1	-0.2 °C	20 s⁻¹	75 µM	–
CC(C)(C)OC(=O)N[C@H](CSCCC(=O)NCc1cccnc1)CC1CCCCC1	-2 °C	4 s⁻¹	30 µM	10 µM
CC(C)(C)OC(=O)N[C@H](CSCCC(=O)NCc1cccnc1)Cc1ccccc1	-1 °C	1.7 s⁻¹	0.52 µM	0.9 µM
NCCCCCC(=O)NCc1cccnc1	-0.2 °C	0.8 s⁻¹	1000 µM	10 µM
CC(C)(C)OC(=O)N[C@H](CSCCC(=O)NCc1cccnc1)Cc1c[nH]c2ccccc12	0.2 °C	8 s⁻¹	0.21 µM	0.5 µM
c1ccncc1 [PYRIDINE]	0 °C	0.5 s⁻¹	–	–
